# High-throughput results as filed in PubChem.
# This is a sample that favours compounds with a hit; in the whole collection about 5.9% have one here.
# HIV Rev-RRE inh: inhibitors of HIV-1 Rev-RRE RNA interaction; inhibition, % at 8 µM; 0.79% of 97,000 active; P05866; Rev peptide-RRE RNA binding, FRET;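 active means inhibition above the screen-wide mean plus 3 SD, cut at about 35% in these data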;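 further: 0% = median DMSO wells and 100% = median Neomycin B control wells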
#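 Material: labelled RRE RNA duplex and labelled Rev peptide / Buffer or medium: HEPES pH 7.5 salt buffer with EDTA / Compound dosing: single point, 8 µM final nominal compound concentration / Benchmarks: DMSO low control, neomycin B high control / Timing: 5 min preincubation and 15 min binding, 25 °C / Technique: FRET fluorescence readout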
# Measles CPE: protection of cells from measles virus; Measles virus-infected cells, CPE protection, absorbance; protection (pct of control), % at 4 µM; 1.5% of 140,000 active; AID 841; in the data active means protection mostly above about 24%, no sharp cut-off; inactive means mostly below about 26%
# Phagocyt inh: macrophage phagocytosis inhibition | AID 1029 | 0.07% of 110,000 active | J774A.1 macrophage IgG-bead phagocytosis, imaging | inhibition, % at 5 µM;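 active means inhibition above the mean of the plate negative controls plus 5 SD, cut at about 13% in these data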;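 further: phagocytic index as fraction of beads internalized from green versus red external bead signal; plate controls were DMSO negative control for no effect and cytochalasin-D positive control for full effect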
# hDAT+cocaine: changed human dopamine transporter uptake under cocaine IC80. Q01959. LLC-PK1 hDAT cells, [14C]-dopamine uptake with cocaine IC80; actives deviate in either direction. B-score at 10 µM. 1.3% of 110,000 active. AID 449768;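 active means Z score or B-score, a plate-position-corrected score, falls beyond the plate's 99.7% confidence bounds, in either direction; inactive means both scores lie inside the 99.7% bounds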;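 further: scored against the spread of the other compound wells on the same plate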
# Cav3 T inh: human Cav3.2 channel inhibition, primary screen | Cav3.2-expressing cells, Fluo-4 calcium fluorescence FDSS; active compounds read low | B-score at 10 µM | 4% of 100,000 active;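 active means single-dose well whose peak fluorescence ratio is a statistical outlier from its plate by either plate-standardised score or position-corrected B-score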
# PTK2B oligo ant: blocks oligomerization of human Pyk2 in cells. Q293 cells, Pyk2 FERM NanoBiT luminescence; active compounds read low. z-score (the deposit names both 25 µM and 10 µM). 0.83% of 99,000 active. Q14289;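 active means Z-score of -3 or lower, scaled per plate to the spread of control and sample wells; inactive means z-score above -3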;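 further: negative z-score means lost luminescence so less FERM oligomerization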
# Target sequence (Q14289 whole entry, looked up): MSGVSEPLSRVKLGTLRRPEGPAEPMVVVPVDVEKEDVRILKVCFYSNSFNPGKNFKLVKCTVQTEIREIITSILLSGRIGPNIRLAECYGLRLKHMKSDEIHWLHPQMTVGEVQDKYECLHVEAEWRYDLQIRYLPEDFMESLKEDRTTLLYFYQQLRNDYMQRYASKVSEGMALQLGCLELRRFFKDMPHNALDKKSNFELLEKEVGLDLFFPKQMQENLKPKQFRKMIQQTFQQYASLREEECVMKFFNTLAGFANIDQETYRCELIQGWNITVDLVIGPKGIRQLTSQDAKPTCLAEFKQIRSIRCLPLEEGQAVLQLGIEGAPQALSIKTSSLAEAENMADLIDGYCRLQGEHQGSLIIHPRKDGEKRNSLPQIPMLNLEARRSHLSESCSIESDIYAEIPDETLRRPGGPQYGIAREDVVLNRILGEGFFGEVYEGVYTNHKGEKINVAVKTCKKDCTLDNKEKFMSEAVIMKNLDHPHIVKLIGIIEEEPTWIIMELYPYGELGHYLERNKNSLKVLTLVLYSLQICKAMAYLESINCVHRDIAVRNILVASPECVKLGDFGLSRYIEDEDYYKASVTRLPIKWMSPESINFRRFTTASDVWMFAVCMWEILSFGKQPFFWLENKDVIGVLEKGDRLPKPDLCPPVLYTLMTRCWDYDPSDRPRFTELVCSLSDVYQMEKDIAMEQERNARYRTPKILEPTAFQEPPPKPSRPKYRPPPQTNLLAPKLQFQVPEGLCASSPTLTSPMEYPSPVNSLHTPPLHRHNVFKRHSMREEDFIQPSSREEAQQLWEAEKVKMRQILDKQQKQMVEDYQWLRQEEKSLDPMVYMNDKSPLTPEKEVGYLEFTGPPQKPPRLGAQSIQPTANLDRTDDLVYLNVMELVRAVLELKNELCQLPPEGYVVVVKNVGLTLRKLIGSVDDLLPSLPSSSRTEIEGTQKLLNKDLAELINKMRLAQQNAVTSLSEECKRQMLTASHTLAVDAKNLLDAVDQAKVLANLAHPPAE
# An asterisk follows results filed as active; · = no result given; [ ] = dose if it differs, or a comment.
SMILES,HIV Rev-RRE inh,Measles CPE,Phagocyt inh,hDAT+cocaine,Cav3 T inh,PTK2B oligo ant
CC(C)[C@H](NC(=O)c1ccccc1)C(=O)OCC(=O)N1CC2(C)CC1CC(C)(C)C2 (stereo not given in full),·,3,-3,·,·,·
CC1CC(NC(=O)Cc2ccc(Br)cc2)CC(C)(C)C1 (stereo not given),17,5,·,1.1,-7.4*,0.05
Cn1nc(SCC(=O)O)sc1=S,140*[fluorescence artefact?],33,-2,-0.14,-0.43,0.14
COc1ccc(/C(C)=N/NC(=O)c2ccc(CSc3cccc4cccnc34)cc2)cc1OC,8,70*,·,2.1,-2.7,1.1
O=C(Nc1ccccc1OC(=O)c1ccc(Cl)cc1)c1ccc(Cl)cc1,·,79*,-5,·,·,·
CCC(C)(C(=O)NC1CCCCC1)N(Cc1ccco1)C(=O)Cc1cccs1 (stereo not given),-2,3,·,-1.1,-4.7*,0.57
C/C(Cn1nnc([N+](=O)[O-])n1)=N\NC(=O)c1ccccc1Cl,0,50*,·,0.28,1.9,1
COCCN1C(=O)c2ccc(C(=O)Nc3nccs3)cc2C1=O,4,30*,1,0.11,0.33,-0.39
O=C(Cc1ccc(F)cc1)Nc1ccc(F)c([N+](=O)[O-])c1,-1,72*,-1,-1.5,-0.73,1.4
COc1ccc(N2C(=O)CC(NCc3ccncc3)C2=O)cc1 (stereo not given),2,45*,·,-0.52,0.057,0.69
Nc1c(C(=O)c2ccccc2)sc2snc(SCC(=O)c3ccccc3)c12,78*,5,·,1.1,-2.8,0.59
C[C@H](NC(CCc1ccccc1)C(=O)O)C(=O)N1CCC[C@H]1C(=O)O (stereo not given in full),·,·,·,-1.1,·,·
O=C(Cn1c(=O)oc2cc(S(=O)(=O)N3CCCCCC3)ccc21)NC1CCCCCCC1,11,25,0,-0.058,0.15,·
CCOc1ccc(S(=O)(=O)NCCC(=O)OC(C)C(=O)N2CCc3ccccc32)cc1 (stereo not given),6,54*,·,1.1,-4.6*,1.2
O=C(CSc1nc2ccccc2c(=O)n1Cc1ccco1)NCc1ccco1,-1,13,·,0.22,-0.39,0.39
CC(O)c1nc2ccccc2n1CCOc1ccccc1 (stereo not given),1,38*,·,-0.081,-0.85,0.56
N#CC1=C2Nc3ccccc3N2C(=O)NC1(c1ccccc1)C(F)(F)F (stereo not given),13,15,1,-0.71,-0.95,-3.1*
Cc1onc(-c2c(F)cccc2Cl)c1C(=O)Nc1nc2c(s1)CCCC2,5,5,·,1.5,-0.32,-3.6*
O=C(O)C1CC(c2cccc(Br)c2)=NO1 (stereo not given),8,15,0,-0.01,0.095,0.24
O=C(NCc1cccnc1)c1ccc(CN2CCc3ccccc3C2)cc1,4,7,·,0.032,0.42,-0.53
Cn1c2ccccc2c(=O)c2c(=O)n(C3CCCCCC3)c(C3CCCCC3)nc21,·,8,-7,·,·,·
COc1ccc(N2CC(C(=O)Nc3nnc(SCc4ccccn4)s3)CC2=O)cc1 (stereo not given),·,17,-14,·,·,·
COCCNC(=O)CN1CCN(Cc2cccc(Cl)c2)C1=O,7,8,1,0.037,1.3,·
CC1=C([N+](=O)[O-])C(c2ccccc2)C2=C(N1)c1ccccc1C2=O (stereo not given),5,21,1,0.16,-3.8*,-1.4
Nc1nnc(COc2ccccc2)s1,10,6,·,-0.39,0.12,0.3
SMILES,HIV Rev-RRE inh,Measles CPE,Phagocyt inh,hDAT+cocaine,Cav3 T inh,PTK2B oligo ant
CC(OC(=O)CCCc1nc2ccccc2s1)C(N)=O (stereo not given),3,29*,0,-0.017,-0.1,1
CC1(CC(=O)N/N=C/c2ccc(OCc3ccc(Cl)cc3Cl)cc2)OCCCO1,0,7,·,3.4*,-0.75,0.32
O=C1C(=O)c2c(C(=O)c3ccccc3)coc2-c2ccccc21,13,4,2,0.37,-2.2,-3.6*
CC(C)NC(=O)NC(=O)CSc1nnc(COc2ccccc2F)n1C(C)C1CC2CCC1C2 (stereo not given),-4,4,1,2.6*,-2.7,-0.03
COC(=O)c1sc(NC(=O)c2cc3c(s2)CCCC3)nc1C,0,20,-1,-0.28,-0.24,0.17
CCOC(=O)CSc1nc2cc3c(cc2cc1CC)OCCO3,14,11,·,-0.26,-4.6*,-0.49
Clc1cccc(CSc2nnc(-c3ccccn3)n2Cc2ccco2)c1,8,5,-1,0.88,-7.6*,-0.84
O=C1CSC(c2cn(-c3ccccc3)nc2-c2cccs2)N1CC1CCCO1 (stereo not given),5,24,-1,2.7*,-5*,-0.96
Cc1cc(NC(=O)CN2C(=O)NC3(CCCCC3C)C2=O)no1 (stereo not given),·,6,·,·,·,·
C=C(C)CNC(=S)N/N=C(\C)c1ccc(Cl)s1,·,7,0,·,·,·
COc1ccc(CNC(=O)CCCc2ccccc2)cc1,·,31*,8,·,·,·
COc1cc(OC)nc(-n2ncc(Br)c(Br)c2=O)n1,·,2,0,·,·,·
Cc1ccccc1NC(C)C(=O)N/N=C/c1ccccc1OCc1cccc(Br)c1 (stereo not given),10,4,4,-0.37,-6.4*,-2
COc1ccc(CN2C(=O)c3ccccc3C2=O)cc1C(=O)Nc1ccc(C)cc1C,·,20,-9,·,·,·
Cc1ccc(NC(=O)CCCN2C(=O)c3cccc4cccc(c34)C2=O)cc1,·,13,-2,·,·,·
O=c1oc2ccccc2n1CCn1c2ccccc2c2nc3ccccc3nc21,2,3,-1,-0.0025,1.2,-3.1*
O=C(Nc1ccccc1)OC1CCC2CC1CCC2OC(=O)Nc1ccccc1 (stereo not given),·,5,·,·,·,·
COC(=O)c1ccc(NC(CC(C)C)C(=O)OC)c([N+](=O)[O-])c1 (stereo not given),·,5,-8,·,·,·
CCN1CCC2(CC1)C(C#N)=C(N)Oc1c2sc2nc(C)cc(C)c12,66*,14,0,0.039,0.025,0.67
CCC(C)Oc1cccc(C(=O)Nc2ccccc2N2CCOCC2)c1 (stereo not given),11,3,1,1.6,-5.3*,-3
COc1cccc(Nc2nc(-c3ccc(O)cc3)cs2)c1,-2,9,0,0.8,-1.8,-0.75
O=C(NCC(c1cccnc1)N1CCN(c2ccccc2F)CC1)OCc1ccccc1 (stereo not given),-1,8,-1,2.7,-3.2,-3.1*
CN(C)c1oc(-c2ccccc2Cl)nc1S(=O)(=O)c1ccccc1,5,21,0,-0.5,-6.3*,·
CC(=O)c1cccc(NC(=O)C2CCN(S(=O)(=O)c3cccs3)CC2)c1,8,13,5,·,·,0.55
CC(C)(C)OC(=O)NCCCC[C@H](NC(=O)c1nc[nH]c1C(=O)NC(c1ccccc1)c1ccccc1)C(=O)OC(C)(C)C,·,·,·,-0.21,-1.4,·
COc1cc(C2NC(=S)NC(O)(C(F)(F)F)C2C(=O)c2cccs2)cc(OC)c1O (stereo not given),·,32*,-2,·,·,·
